Laboratory results taken from ChEMBL document CHEMBL4130456 (ACS Med Chem Lett, 2017).
≈ marks a conversion by molar mass, not a printed value.

What was measured:
[1] = biological target: T1, Phosphatidylinositol 4,5-bisphosphate 3-kinase catalytic subunit alpha isoform (Homo sapiens, UniProt P42336); assay: Inhibition of recombinant human myristoylated PI3Kalpha catalytic domain expressed in Rat1 cells assessed as reduction in Akt phosphorylation at […] residue after 1 hr by alpha screen Surefire assay; format: cell-based
T1 sequence (P42336 whole entry, the tested form may be a part, canonical isoform): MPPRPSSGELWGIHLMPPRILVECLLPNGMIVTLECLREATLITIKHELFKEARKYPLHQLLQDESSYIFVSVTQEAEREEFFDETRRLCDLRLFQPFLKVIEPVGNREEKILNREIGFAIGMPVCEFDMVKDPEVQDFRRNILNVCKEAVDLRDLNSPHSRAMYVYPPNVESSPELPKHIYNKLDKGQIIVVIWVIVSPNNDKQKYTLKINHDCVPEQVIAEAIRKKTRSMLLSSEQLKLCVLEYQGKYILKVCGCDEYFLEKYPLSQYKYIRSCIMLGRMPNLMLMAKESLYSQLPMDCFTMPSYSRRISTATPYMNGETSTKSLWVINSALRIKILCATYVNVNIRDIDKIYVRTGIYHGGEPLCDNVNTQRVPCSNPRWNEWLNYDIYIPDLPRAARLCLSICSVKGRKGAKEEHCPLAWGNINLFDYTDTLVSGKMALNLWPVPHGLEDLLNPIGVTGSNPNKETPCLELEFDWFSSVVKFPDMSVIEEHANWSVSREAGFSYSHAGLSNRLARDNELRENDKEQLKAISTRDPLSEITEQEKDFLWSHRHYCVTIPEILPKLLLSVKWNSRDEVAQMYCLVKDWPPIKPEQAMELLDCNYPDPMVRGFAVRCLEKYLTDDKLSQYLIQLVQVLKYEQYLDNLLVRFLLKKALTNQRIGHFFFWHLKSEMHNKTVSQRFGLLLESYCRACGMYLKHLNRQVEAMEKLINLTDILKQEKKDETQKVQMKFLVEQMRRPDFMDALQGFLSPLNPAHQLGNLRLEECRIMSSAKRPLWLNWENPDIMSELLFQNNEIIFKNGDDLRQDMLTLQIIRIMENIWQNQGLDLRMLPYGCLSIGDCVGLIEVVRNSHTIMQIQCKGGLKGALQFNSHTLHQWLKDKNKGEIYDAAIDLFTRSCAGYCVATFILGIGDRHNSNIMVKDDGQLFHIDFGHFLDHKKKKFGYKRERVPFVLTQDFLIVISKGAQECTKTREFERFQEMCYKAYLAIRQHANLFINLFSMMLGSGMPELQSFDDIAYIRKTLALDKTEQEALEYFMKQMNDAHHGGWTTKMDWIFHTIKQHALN

[2] = biological target: Phosphatidylinositol 4,5-bisphosphate 3-kinase catalytic subunit gamma isoform (Homo sapiens, UniProt P48736); assay: Inhibition of PI3Kgamma (unknown origin) using phosphatidyl inositol as substrate measured after 30 mins by Alexa Fluor647-labelled ADP tracer based TR-FRET assay
Sequence of Phosphatidylinositol 4,5-bisphosphate 3-kinase catalytic subunit gamma isoform (P48736 whole entry, canonical isoform): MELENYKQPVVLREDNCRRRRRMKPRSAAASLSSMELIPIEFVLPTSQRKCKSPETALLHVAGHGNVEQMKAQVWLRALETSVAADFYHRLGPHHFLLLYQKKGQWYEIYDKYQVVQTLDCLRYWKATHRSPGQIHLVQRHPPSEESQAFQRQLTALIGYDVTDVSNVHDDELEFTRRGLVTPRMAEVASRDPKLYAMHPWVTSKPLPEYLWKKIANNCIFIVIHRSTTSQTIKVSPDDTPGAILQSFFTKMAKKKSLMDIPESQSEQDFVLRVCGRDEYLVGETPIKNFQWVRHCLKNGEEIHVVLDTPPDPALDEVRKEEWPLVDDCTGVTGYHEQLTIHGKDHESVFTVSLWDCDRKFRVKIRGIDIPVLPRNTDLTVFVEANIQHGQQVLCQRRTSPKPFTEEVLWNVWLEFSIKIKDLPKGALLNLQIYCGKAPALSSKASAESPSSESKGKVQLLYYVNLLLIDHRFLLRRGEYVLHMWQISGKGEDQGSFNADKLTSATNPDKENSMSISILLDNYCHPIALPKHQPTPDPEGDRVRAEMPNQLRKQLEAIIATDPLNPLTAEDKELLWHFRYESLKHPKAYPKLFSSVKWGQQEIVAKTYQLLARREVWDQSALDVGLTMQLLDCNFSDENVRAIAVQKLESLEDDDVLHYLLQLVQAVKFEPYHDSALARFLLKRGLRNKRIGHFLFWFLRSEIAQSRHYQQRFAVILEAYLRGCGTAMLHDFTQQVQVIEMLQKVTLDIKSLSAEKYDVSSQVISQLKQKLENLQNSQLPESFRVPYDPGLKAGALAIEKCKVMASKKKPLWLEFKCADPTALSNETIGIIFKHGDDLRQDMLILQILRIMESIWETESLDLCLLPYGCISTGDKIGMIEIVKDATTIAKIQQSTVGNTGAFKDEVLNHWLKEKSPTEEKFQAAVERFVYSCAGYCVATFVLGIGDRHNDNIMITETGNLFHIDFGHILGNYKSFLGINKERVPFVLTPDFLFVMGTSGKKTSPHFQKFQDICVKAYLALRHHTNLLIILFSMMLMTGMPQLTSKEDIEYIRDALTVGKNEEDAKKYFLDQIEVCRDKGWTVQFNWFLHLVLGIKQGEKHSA

[3] = Intrinsic clearance in rat liver microsomes assessed per mg protein; format: ADME, microsome; details: read-out: CLH
[4] = Lipophilicity, log P of the compound by artificial membrane based assay; format: physicochemical
[5] = biological target: T2, Phosphatidylinositol 4,5-bisphosphate 3-kinase catalytic subunit delta isoform (Homo sapiens, UniProt O00329); assay: Inhibition of PI3Kdelta (unknown origin) using phosphatidyl inositol as substrate measured after 60 mins by Alexa Fluor647-labelled ADP tracer based TR-FRET assay
T2 sequence (O00329 whole entry): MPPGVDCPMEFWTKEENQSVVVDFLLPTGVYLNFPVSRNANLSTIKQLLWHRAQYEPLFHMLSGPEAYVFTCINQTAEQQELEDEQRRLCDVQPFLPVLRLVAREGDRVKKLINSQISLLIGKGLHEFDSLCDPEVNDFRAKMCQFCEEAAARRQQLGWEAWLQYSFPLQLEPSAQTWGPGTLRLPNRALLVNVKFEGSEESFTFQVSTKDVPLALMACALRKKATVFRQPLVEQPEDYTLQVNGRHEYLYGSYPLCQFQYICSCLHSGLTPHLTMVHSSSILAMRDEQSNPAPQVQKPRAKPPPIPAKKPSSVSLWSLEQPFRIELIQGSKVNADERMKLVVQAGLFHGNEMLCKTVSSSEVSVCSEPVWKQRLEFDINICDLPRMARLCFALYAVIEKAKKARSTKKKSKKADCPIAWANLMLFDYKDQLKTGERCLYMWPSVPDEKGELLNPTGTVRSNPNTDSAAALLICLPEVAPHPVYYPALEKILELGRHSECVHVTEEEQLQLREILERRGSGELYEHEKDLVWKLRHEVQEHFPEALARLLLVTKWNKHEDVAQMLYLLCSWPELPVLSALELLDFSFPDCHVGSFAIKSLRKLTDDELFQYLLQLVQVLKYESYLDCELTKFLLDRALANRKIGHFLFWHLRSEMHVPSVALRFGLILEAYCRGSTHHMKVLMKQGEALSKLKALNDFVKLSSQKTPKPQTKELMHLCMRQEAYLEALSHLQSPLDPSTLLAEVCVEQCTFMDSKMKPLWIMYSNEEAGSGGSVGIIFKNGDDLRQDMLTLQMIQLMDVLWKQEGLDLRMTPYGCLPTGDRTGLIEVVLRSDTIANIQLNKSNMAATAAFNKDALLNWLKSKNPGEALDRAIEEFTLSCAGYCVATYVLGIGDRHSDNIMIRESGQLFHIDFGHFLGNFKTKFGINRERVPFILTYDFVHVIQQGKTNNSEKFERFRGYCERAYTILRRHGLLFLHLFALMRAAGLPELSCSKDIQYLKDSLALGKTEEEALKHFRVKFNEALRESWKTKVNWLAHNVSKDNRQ

[6] = biological target: T3, Phosphatidylinositol 4,5-bisphosphate 3-kinase catalytic subunit beta isoform (Homo sapiens, UniProt P42338); assay: Inhibition of recombinant PI3Kbeta (unknown origin) using phosphatidyl inositol/n-Octyl-glucoside as substrate measured after 60 mins by KinaseGlo assay
T3 sequence (P42338 whole entry, the tested form may be a part, canonical isoform): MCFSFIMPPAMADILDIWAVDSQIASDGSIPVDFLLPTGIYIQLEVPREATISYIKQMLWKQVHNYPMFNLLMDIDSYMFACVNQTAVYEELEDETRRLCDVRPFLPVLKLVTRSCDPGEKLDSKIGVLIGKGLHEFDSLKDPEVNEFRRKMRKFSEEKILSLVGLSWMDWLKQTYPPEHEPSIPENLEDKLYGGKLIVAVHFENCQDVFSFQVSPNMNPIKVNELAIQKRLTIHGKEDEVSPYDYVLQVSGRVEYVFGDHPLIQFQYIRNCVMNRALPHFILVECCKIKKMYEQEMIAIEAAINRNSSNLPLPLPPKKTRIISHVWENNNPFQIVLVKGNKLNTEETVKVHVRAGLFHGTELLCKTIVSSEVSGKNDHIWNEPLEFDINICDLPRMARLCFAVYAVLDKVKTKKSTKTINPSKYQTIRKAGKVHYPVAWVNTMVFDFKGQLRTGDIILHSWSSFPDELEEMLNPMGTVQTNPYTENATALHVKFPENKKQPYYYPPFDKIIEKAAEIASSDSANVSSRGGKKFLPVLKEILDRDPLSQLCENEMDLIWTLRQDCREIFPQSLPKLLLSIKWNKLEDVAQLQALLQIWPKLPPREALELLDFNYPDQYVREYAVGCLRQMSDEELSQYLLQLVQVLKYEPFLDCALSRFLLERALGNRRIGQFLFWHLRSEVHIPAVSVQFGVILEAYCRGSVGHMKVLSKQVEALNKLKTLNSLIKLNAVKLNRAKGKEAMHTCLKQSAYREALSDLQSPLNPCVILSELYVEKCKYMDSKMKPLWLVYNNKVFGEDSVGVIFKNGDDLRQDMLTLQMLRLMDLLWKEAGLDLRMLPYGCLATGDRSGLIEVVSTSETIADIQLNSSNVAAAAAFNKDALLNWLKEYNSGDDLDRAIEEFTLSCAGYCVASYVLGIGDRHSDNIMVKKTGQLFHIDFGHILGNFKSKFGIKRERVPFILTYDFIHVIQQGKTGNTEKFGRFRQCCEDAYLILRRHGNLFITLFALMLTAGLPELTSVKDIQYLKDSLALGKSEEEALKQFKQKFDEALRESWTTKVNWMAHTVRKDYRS

[7] = biological target: T3, Phosphatidylinositol 4,5-bisphosphate 3-kinase catalytic subunit beta isoform; assay: Inhibition of recombinant human myristoylated PI3Kbeta catalytic domain expressed in Rat1 cells assessed as reduction in Akt phosphorylation at […] residue after 1 hr by alpha screen Surefire assay; format: cell-based
[8] = biological target: T4, Phosphatidylinositol 4,5-bisphosphate 3-kinase catalytic subunit delta isoform (Mus musculus, UniProt O35904); assay: Inhibition of PI3Kdelta in Balb/c mouse splenocytes assessed as reduction in anti-IgM stimulated CD86 expression pretreated for 1 hr followed by anti-IgM stimulation after 24 hrs by flow cytometric analysis; format: cell-based
T4 sequence (O35904 whole entry): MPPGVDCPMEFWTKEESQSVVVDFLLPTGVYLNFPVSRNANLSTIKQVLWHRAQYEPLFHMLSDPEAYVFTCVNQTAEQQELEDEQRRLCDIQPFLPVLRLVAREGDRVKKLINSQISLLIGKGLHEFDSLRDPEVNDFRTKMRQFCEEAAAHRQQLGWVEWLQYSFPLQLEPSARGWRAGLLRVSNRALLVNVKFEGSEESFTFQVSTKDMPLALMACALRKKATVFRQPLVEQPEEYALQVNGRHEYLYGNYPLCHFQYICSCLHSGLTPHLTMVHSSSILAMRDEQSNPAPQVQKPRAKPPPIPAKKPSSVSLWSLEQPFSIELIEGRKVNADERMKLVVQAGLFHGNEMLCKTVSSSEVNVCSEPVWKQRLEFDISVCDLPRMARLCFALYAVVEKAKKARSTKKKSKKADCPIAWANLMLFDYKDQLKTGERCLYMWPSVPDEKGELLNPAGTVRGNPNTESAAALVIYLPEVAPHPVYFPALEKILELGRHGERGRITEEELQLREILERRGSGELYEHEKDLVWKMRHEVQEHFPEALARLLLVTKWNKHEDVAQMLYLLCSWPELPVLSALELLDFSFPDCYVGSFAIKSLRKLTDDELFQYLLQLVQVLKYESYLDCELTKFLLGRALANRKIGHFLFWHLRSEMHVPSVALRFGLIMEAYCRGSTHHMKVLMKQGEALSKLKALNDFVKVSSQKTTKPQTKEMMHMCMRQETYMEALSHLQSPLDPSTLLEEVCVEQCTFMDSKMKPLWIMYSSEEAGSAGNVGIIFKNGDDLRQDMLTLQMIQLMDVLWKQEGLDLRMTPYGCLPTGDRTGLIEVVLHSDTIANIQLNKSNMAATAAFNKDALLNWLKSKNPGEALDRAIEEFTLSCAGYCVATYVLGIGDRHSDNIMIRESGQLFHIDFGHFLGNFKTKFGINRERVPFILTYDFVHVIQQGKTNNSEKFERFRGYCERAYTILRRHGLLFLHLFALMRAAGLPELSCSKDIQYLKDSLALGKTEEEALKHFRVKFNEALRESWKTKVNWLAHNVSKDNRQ

[9] = biological target: T2, Phosphatidylinositol 4,5-bisphosphate 3-kinase catalytic subunit delta isoform; assay: Inhibition of recombinant human myristoylated PI3Kdelta catalytic domain expressed in Rat1 cells assessed as reduction in Akt phosphorylation at […] residue after 1 hr by alpha screen Surefire assay; format: cell-based
[10] = Equilibrium solubility of the compound at pH 6.8 by LC-MS/MS analysis; format: physicochemical; details: buffer
Summary of the method: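 High-throughput equilibrium solubility at pH 6.8, reported in mM.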

[11] = Inhibition of PI3Kdelta in 50% rat blood assessed as reduction in anti-IgM stimulated CD86 expression pretreated for 1 hr followed by anti-IgM stimulation after 24 hrs by flow cytometric analysis
Summary of the method: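 Rat 50% whole blood; B cells stimulated with anti-IgM/IL-4; readouts pAKT or CD86.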

[12] = biological target: T1, Phosphatidylinositol 4,5-bisphosphate 3-kinase catalytic subunit alpha isoform; assay: Inhibition of recombinant PI3Kalpha (unknown origin) using phosphatidyl inositol/n-Octyl-glucoside as substrate measured after 30 mins by KinaseGlo assay

Row | SMILES | IC50 [1] [µM] | IC50 [2] [µM] | microsomal CLint [3] [µL/min/mg] | logP [4] | IC50 [5] [µM] | IC50 [6] [µM] | IC50 [7] [µM] | IC50 [8] [µM] | IC50 [9] [µM] | solubility thermodynamic [10] [µM] | IC50 [11] [µM] | IC50 [12] [µM]
1 | COc1ncc(N2CCc3ncnc(O[C@H]4CCN(C(=O)C5CCOCC5)C4)c3C2)cc1C(F)(F)F | 3.55 | > 9.1 | 149 | 2.2 | 0.028 | 1.33 | 3.58 | 0.084 | 0.037 | 270 (≈ 137 µg/mL) | 0.058 | 
2 | COc1ccc(N2CCc3ncnc(-c4cccc(OC5CCN(C(C)=O)CC5)c4)c3C2)cn1 | 9.03 | > 9.1 | 197 | 2.2 | 0.083 | 8.94 | > 10 |  | 0.374 | > 1000 |  | 2.02
3 | COc1ncc(N2CCc3ncnc(O[C@H]4CCN(C(=O)C5CCOCC5)C4)c3C2)cc1C |  | 6.6 | 60 | 1.7 | 0.076 | 4.15 | 6.79 | 0.098 | 0.143 | > 1000 | 0.092 | 
4 | COc1ccc(N2CCc3ncnc(-c4cccc(C(=O)N5CCN(C(C)=O)CC5)c4)c3C2)cn1 | > 10 | > 9.1 | 91 | 0.7 | 0.065 | > 9.1 | > 10 |  | 2.63 | > 1000 |  | 6.94
5 | COc1ncc(N2CCc3ncnc(N[C@H]4CCN(C(=O)C5CCOCC5)C4)c3C2)cc1C(F)(F)F | 2.15 | 1.06 | 41 | 2.9 | 0.004 | 0.3 | 3.99 | 0.015 |  | 240 (≈ 122 µg/mL) | 0.016 | 0.044

Continued, values first:

Row | IC50 [1] [µM] | IC50 [2] [µM] | microsomal CLint [3] [µL/min/mg] | logP [4] | IC50 [5] [µM] | IC50 [6] [µM] | IC50 [7] [µM] | IC50 [8] [µM] | IC50 [9] [µM] | solubility thermodynamic [10] [µM] | IC50 [11] [µM] | IC50 [12] [µM] | SMILES
6 | > 10 | > 9.1 | 35 | 2.2 | 0.132 | 8.94 | > 10 |  | 5.39 | > 1000 |  | 6.66 | CCC(=O)N1CC[C@H](Oc2ncnc3c2CN(c2ccc(OC)nc2)CC3)C1
7 | 2.6 | > 9.1 | 160 | 3.1 | 0.027 | 1.71 | 3.11 |  | 0.131 | 80 (≈ 36.1 µg/mL) |  |  | CCC(=O)N1CC[C@H](Oc2ncnc3c2CN(c2cnc(OC)c(C(F)(F)F)c2)CC3)C1
8 | 7.41 |  |  | 2.8 |  | 0.951 | 7.91 | 0.087 |  | > 1000 | 0.073 |  | CCC(=O)N1CC[C@H](Nc2ncnc3c2CN(c2cnc(OC)c(C)c2)CC3)C1
9 |  | 3.29 | 22 | 2.6 | 0.03 | 2.02 | 9.87 | 0.091 | 0.358 | > 1000 | 0.074 |  | COc1ncc(N2CCc3ncnc(N[C@H]4CCN(C(=O)C5CCOCC5)C4)c3C2)cc1C
